Measured values reported in ChEMBL document CHEMBL1932989, “Dibasic biphenyl H3 receptor antagonists: Steric tolerance for a lipophilic side chain” (Eur J Med Chem, 2012).
Active and inactive are the calls of the source. The calls are words filed in the database; no cut-off is given here.

How the values were obtained:
Histamine H3 receptor [1] = molecular target: T1, Histamine H3 receptor (Homo sapiens, UniProt Q9Y5N1); assay: Displacement of [3H]RAMHA from human histamine H3 receptor expressed in GPCR97 transfected human SK-N-MC cells; assay type: cell-based
Procedure, shortened: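 SK-N-MC cell membranes stably expressing human H3; 60 min at room temperature with 0.5 nM [3H]-(R)-α-methylhistamine, competitor 0.01 nM–10 μM. Filtration, two washes with ice-cold 50 mM Tris–HCl/5 mM EDTA. Nonspecific binding with 10 μM histamine. pIC50 from displacement curves converted to pKi by Cheng–Prusoff; means ± SEM.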

Histamine H3 receptor [2] = molecular target: Histamine H3 receptor (Rattus norvegicus, UniProt Q9QYN8); assay: Displacement of [3H]RAMHA from rat histamine H3 receptor in rat cerebral cortex membranes; assay type: cell membranes, Membrane
Procedure, shortened: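 Rat brain membranes (Kilpatrick method) incubated 45 min with 0.5 nM [3H]-(R)-α-methylhistamine and compound (0.03 nM–10 μM) in 50 mM Tris–HCl pH 7.4, 50 mM NaCl, 0.5 mM EDTA. Vacuum filtration, two ice-cold buffer rinses. Nonspecific binding with 10 μM thioperamide. pIC50 converted to pKi via Cheng–Prusoff; means ± SEM.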

Histamine H3 receptor [3] = molecular target: T1, Histamine H3 receptor; assay: Antagonist activity at human histamine H3 receptor expressed in human SK-N-MC cells assessed as inhibition of (R)-alpha-methylhistamine-induced effect after 6 hrs by beta-galactosidase reporter gene assay; assay type: functional, cell-based
Procedure, shortened: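 SK-N-MC cells expressing human H3 receptor and a β-galactosidase reporter; compounds (1 nM–10 µM) added 10 min before (R)-α-methylhistamine (0.1–100 nM), forskolin 5 µM added 5 min after compound. Incubated 6 h at 37 °C, cells lysed, chlorophenol red β-D-galactopyranoside colour read at 570 nm. Response as % agonist maximum; pKB by Furchgott equation, or pD2' by Van Rossum for non-surmountable antagonism; mean ± SEM.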

Histamine H4 receptor = Histamine H4 receptor (Homo sapiens, UniProt Q9H3N8); assay: Displacement of [3H]histamine from human histamine H4 receptor expressed in GPCR97 transfected human SK-N-MC cells; assay type: cell-based
Procedure, shortened: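 Membranes of SK-N-MC cells stably expressing human H4, 60 min at room temperature with 10 nM [3H]-histamine, competitor 0.01 nM–10 μM. Filtration with two ice-cold Tris–HCl/EDTA washes. 10 μM histamine defined nonspecific binding. pKi derived from pIC50 by Cheng–Prusoff.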

[4] = molecular target: Histamine H1 receptor (Cavia porcellus) (UniProt P31389); assay: Antagonist activity at histamine H1 receptor in guinea pig longitudinally mounted ileum assessed as […] up to 10 uM […]; assay type: functional, tissue-based
[5] = molecular target: Histamine H2 receptor (Cavia porcellus) (UniProt P47747); assay: Antagonist activity at histamine H2 receptor in guinea pig spontaneously beating isolated atria assessed as changes in rate of spontaneous beating at 1 uM by cardiotachograph analysis
[6] = molecular target: Histamine H2 receptor (Cavia porcellus) (UniProt P47747); settings: Ileum
[7] = molecular target: Neuronal acetylcholine receptor subunit alpha-7 (Homo sapiens) (UniProt P36544); assay: Displacement of [125I]alpha-bungarotoxin from human alpha7 nicotinic receptor at 1 uM by scintillation counting
Procedure, shortened: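 Membrane homogenates bearing human α7 nicotinic receptor (20 µg protein) incubated 120 min at 37 °C with 0.05 nM [125I]α-bungarotoxin in 50 mM K2HPO4/KH2PO4 pH 7.4, 10 mM MgCl2, 0.1% BSA. Nonspecific binding with 1 µM α-bungarotoxin. Filtration on PEI-soaked glass fibre, scintillation counting; % inhibition of specific binding, duplicate.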

Sequence of Histamine H3 receptor (Rattus norvegicus, UniProt Q9QYN8) (Q9QYN8 whole entry): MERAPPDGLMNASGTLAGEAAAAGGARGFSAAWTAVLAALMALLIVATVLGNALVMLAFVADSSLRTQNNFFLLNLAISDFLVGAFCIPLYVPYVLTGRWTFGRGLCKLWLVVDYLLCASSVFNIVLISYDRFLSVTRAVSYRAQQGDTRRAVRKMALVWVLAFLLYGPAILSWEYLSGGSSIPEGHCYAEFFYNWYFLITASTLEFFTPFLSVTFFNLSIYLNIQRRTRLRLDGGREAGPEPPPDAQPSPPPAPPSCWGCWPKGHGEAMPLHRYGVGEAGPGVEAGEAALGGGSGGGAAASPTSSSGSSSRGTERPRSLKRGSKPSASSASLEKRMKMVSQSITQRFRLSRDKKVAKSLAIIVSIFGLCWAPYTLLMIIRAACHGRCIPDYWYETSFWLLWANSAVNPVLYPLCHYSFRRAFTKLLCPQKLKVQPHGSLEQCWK
Sequence of Histamine H1 receptor (Cavia porcellus) (P31389 whole entry): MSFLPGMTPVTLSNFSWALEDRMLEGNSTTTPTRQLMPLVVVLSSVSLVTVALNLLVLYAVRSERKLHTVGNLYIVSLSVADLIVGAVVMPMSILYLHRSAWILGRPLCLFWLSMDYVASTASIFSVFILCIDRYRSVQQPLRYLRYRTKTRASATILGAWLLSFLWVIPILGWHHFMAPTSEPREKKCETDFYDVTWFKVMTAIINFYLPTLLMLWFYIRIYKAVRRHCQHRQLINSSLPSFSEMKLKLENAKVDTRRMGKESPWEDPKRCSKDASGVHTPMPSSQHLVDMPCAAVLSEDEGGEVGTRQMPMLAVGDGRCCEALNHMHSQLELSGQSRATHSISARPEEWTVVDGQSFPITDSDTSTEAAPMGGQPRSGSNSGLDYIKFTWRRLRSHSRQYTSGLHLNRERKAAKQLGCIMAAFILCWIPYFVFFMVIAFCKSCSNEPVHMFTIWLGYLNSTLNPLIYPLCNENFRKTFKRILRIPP
Sequence of Histamine H2 receptor (Cavia porcellus) (P47747 whole entry): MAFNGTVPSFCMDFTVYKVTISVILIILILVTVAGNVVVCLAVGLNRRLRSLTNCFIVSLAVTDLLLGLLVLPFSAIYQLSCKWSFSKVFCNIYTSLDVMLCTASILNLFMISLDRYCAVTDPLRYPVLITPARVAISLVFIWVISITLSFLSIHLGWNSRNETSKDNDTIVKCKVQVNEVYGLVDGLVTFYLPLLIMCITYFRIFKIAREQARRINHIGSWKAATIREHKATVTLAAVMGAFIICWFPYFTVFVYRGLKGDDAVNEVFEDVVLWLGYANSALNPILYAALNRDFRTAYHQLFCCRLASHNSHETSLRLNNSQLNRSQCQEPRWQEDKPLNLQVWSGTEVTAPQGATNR
T1 sequence (Q9Y5N1 whole entry): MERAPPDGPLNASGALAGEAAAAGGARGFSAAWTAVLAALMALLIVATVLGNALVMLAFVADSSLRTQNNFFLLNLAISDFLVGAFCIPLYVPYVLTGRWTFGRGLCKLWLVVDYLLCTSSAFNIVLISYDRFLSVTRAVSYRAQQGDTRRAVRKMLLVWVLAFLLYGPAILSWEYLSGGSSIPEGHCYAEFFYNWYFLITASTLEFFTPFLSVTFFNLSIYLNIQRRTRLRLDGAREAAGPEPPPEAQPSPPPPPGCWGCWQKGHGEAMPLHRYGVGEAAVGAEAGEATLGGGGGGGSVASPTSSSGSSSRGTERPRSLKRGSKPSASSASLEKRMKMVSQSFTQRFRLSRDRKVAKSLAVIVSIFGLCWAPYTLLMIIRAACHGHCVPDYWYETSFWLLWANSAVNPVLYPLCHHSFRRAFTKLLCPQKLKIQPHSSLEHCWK
Sequence of Neuronal acetylcholine receptor subunit alpha-7 (Homo sapiens) (P36544 whole entry): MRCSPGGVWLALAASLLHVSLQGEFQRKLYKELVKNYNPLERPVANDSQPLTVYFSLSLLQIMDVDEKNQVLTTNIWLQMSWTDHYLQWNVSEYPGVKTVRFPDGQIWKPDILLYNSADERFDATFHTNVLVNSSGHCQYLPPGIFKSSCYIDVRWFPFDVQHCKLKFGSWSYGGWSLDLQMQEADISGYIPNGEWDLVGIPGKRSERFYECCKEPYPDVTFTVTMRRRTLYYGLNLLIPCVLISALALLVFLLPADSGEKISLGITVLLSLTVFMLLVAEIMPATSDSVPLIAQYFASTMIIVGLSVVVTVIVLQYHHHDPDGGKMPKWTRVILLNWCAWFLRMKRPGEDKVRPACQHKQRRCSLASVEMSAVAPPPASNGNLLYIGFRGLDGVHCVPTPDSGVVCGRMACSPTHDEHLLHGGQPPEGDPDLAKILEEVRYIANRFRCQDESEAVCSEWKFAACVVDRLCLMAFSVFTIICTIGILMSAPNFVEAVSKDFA

| Ki (Histamine H3 receptor [1]) [nM] | Ki (Histamine H3 receptor [2]) [nM] | pKb (Histamine H3 receptor [3]) | Ki (Histamine H4 receptor) [nM] | Activity [4] | Activity [5] | pKb [6] | Compound | inhibition [7] |
| --- | --- | --- | --- | --- | --- | --- | --- | --- |
| 1.26 | 1.41 | 8.37 | ≥ 31600 | inactive | inactive |  | CCCC[C@@H](c1ccc(-c2ccc(CN3CCCCC3)cc2)cc1)N1CCC[C@@H]1C |  |
| 2.57 | 4.68 | 9.15 | ≥ 31600 | inactive | inactive |  | C[C@H]1CCCN1[C@@H](CCCOc1ccccc1)c1ccc(-c2ccc(CN3CCCCC3)cc2)cc1 |  |
| 2.04 | 2.09 | 8.71 | ≥ 31600 | inactive | inactive |  | COc1ccc(OCCC[C@@H](c2ccc(-c3ccc(CN4CCCCC4)cc3)cc2)N2CCC[C@@H]2C)cc1 |  |
| 2 | 1.48 | 9.64 | ≥ 31600 | inactive | inactive |  | COCCC[C@H](c1ccc(-c2ccc(CN3CCCCC3)cc2)cc1)N1CCC[C@@H]1C |  |
| 2.45 | 26.3 | 8.94 | ≥ 31600 | inactive | inactive |  | CCCC[C@@H](c1ccc(-c2ccc(CN3CCCCC3)cc2)cc1)N1CCCC[C@@H]1C |  |
| 1.48 | 3.55 | 9.16 | ≥ 31600 | inactive | inactive |  | C[C@@H]1CCCN1Cc1ccc(-c2ccc(CN3CCCCC3)cc2)cc1 |  |
| 2.34 | 16.2 | 8.58 | ≥ 31600 | inactive | inactive |  | CCCC[C@@H](c1ccc(-c2ccc(CN3CCCCC3)cc2)cc1)N1CCC[C@H]1C |  |
| 0.871 | 1.78 | 10 | ≥ 31600 | inactive | inactive |  | COCCC[C@@H](c1ccc(-c2ccc(CN3CCCCC3)cc2)cc1)N1CCC[C@@H]1C |  |
| 2.45 | 12.6 | 8.8 | ≥ 31600 | inactive |  | 5.13 | CCCC[C@H](c1ccc(-c2ccc(CN3CCCCC3)cc2)cc1)N1CCC[C@H]1C |  |
| 0.661 | 0.372 | 9.46 | ≥ 31600 | inactive | inactive |  | C[C@H]1CCCN1Cc1ccc(-c2ccc(CN3CCCCC3)cc2)cc1 |  |
| 1.55 | 8.71 | 8.81 | ≥ 31600 | inactive | inactive |  | CCCC[C@H](c1ccc(-c2ccc(CN3CCCCC3)cc2)cc1)N1CCC[C@@H]1C |  |
|  |  | 8.77 |  |  |  |  | c1cc(-c2ccc(CN3CCCCC3)cc2)ccc1CN1CCCCC1 |  |
| 1.26 | 6.61 | 8.71 | ≥ 31600 | inactive | inactive |  | COc1ccc(OCCC[C@H](c2ccc(-c3ccc(CN4CCCCC4)cc3)cc2)N2CCC[C@@H]2C)cc1 |  |
| 1.29 | 4.27 | 8.81 | ≥ 31600 | inactive | inactive |  | CCCCC(c1ccc(-c2ccc(CN3CCCCC3)cc2)cc1)N1CCCCC1 (racemic) |  |
| 3.02 | 26.3 | 8.91 | ≥ 31600 | inactive | inactive |  | CCCC[C@H](c1ccc(-c2ccc(CN3CCCCC3)cc2)cc1)N1CCCC[C@@H]1C |  |
| 13500 | 43700 |  | ≥ 31600 |  | inactive |  | CCCCC(c1ccc(-c2ccc(C)cc2)cc1)N1CCCCC1 (racemic) |  |
| 12900 | 60300 |  | ≥ 31600 |  | inactive |  | CCCCCc1ccc(-c2ccc(CN3CCCCC3)cc2)cc1 |  |

| Compound | Ki (Histamine H3 receptor [1]) [nM] | Ki (Histamine H3 receptor [2]) [nM] | pKb (Histamine H3 receptor [3]) | Ki (Histamine H4 receptor) [nM] | Activity [4] | Activity [5] | pKb [6] | inhibition [7] |
| --- | --- | --- | --- | --- | --- | --- | --- | --- |
| c1ccc(CC(c2ccc(-c3ccc(CN4CCCCC4)cc3)cc2)N2CCCCC2)cc1 (racemic) | 19.1 | 112 | 8.3 | ≥ 31600 | inactive | inactive |  |  |
| C[C@@H]1CCCN1Cc1ccc(-c2ccc(C(Cc3ccccc3)N3CCCCC3)cc2)cc1 (mixture of isomers) | 5.62 | 29.5 | 8.87 | ≥ 31600 | inactive | inactive |  |  |
| C[C@H]1CCCN1[C@H](CCCOc1ccccc1)c1ccc(-c2ccc(CN3CCCCC3)cc2)cc1 | 0.513 | 6.61 | 8.48 | ≥ 31600 | inactive | inactive |  | inactive |
| CN(C)C(Cc1ccccc1)c1ccc(-c2ccc(CN3CCCCC3)cc2)cc1 (racemic) | 16.6 | 30.2 | 7.56 | ≥ 31600 | inactive | inactive |  |  |
